Reference: ChEMBL document CHEMBL2331121, “Design, synthesis, and pharmacological characterization of N- and O-substituted 5,6,7,8-tetrahydro-4H-isoxazolo[4,5-d]azepin-3-ol analogues: novel 5-HT(2A)/5-HT(2C) receptor agonists with pro-cognitive properties” (J Med Chem, 2013)
Active and inactive are the calls of the source. The rule behind the calls is not given here.

Columns and labels:
[1] = target: T1, 5-hydroxytryptamine receptor 2C (Homo sapiens) (UniProt P28335); test: Antagonist activity at human 5HT2C receptor expressed in HEK293 cells assessed as inhibition of 5HT-induced intracellular calcium release at 1 mM measured for 90 secs by fluorescence assay; type: functional, cell-based
T1 sequence (whole entry): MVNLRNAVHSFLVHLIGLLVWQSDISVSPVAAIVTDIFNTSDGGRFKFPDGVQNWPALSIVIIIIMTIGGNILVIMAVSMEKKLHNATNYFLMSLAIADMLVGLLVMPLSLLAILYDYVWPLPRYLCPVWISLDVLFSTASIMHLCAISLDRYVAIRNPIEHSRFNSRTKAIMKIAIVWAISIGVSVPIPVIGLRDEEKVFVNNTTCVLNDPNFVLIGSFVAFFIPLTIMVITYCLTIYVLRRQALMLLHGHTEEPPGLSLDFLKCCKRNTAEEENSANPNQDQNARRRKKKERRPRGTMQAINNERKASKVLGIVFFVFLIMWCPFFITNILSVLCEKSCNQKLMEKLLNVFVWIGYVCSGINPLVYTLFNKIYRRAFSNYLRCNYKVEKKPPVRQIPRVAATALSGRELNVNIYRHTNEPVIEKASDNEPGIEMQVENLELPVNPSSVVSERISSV
Method in brief: (§1)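 Fluo-4/Ca²⁺ read-out in stable h5-HT2A or h5-HT2C HEK293 cells (HBSS/HEPES/probenecid buffer, pH 7.4). Antagonist was added after the dye-loading wash, then cells were challenged with an EC₇₅−EC₈₅ concentration of 5-HT. Emission at 525 nm was monitored up to 90 s after agonist addition. Duplicate, repeated in independent experiments.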

[2] = target: T2, 5-hydroxytryptamine receptor 2A (Homo sapiens, UniProt P28223); test: Agonist activity at human 5HT2A receptor expressed in HEK293 cells assessed as induction of intracellular calcium release measured for 90 secs by fluorescence assay; type: functional, cell-based
[3] = target: T2, 5-hydroxytryptamine receptor 2A; test: Antagonist activity at human 5HT2A receptor expressed in HEK293 cells assessed as inhibition of 5HT-induced intracellular calcium release at 1 mM measured for 90 secs by fluorescence assay; type: functional, cell-based; method in brief: as §1
[4] = target: T2, 5-hydroxytryptamine receptor 2A; test: Agonist activity at human 5HT2A receptor expressed in HEK293 cells assessed as induction of intracellular calcium release at 1 mM measured for 90 secs by fluorescence assay; type: functional, cell-based
Method in brief: (§2)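 Stable polyclonal h5-HT2A or h5-HT2C HEK293 cells plated on poly-D-lysine wells, loaded next day with Fluo-4/AM for 1 h at 37 °C. Buffer was HBSS with 20 mM HEPES, 1 mM CaCl₂, 1 mM MgCl₂, 2.5 mM probenecid, pH 7.4. Fluorescence read at 485/525 nm before and up to 90 s after agonist addition. Responses normalised to 5-HT on the same plate. Duplicate, 4−10 experiments.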

[5] = target: T3, 5-hydroxytryptamine receptor 2C (Homo sapiens, UniProt P28335); test: Agonist activity at human 5HT2C receptor expressed in HEK293 cells assessed as induction of intracellular calcium release measured for 90 secs by fluorescence assay; type: functional, cell-based
T3 sequence (P28335 whole entry): T1 sequence (whole entry)

[6] = target: T1, 5-hydroxytryptamine receptor 2C (Homo sapiens); test: Agonist activity at human 5HT2C receptor expressed in HEK293 cells assessed as induction of intracellular calcium release at 1 mM measured for 90 secs by fluorescence assay; type: functional, cell-based; method in brief: as §2
[7] = target: T3, 5-hydroxytryptamine receptor 2C; test: Displacement of [3H]mesulergine from human 5HT2C receptor expressed in tsA201 cell membranes after 1 hr by scintillation counting analysis
[8] = target: T2, 5-hydroxytryptamine receptor 2A; test: biochemical; type: cell-based, tsA201
[9] = target: T1, 5-hydroxytryptamine receptor 2C (Homo sapiens); test: Agonist activity at human 5HT2C receptor expressed in HEK293 cells assessed as induction of intracellular calcium release by fluorescence assay relative to 5HT; type: functional, cell-based
Method in brief: (§3)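 Stable polyclonal 5-HT2A or 5-HT2C HEK293 cells seeded on poly-D-lysine plates (6 × 10⁴ cells/well). Next day loaded with Fluo-4/AM for 1 h at 37 °C in HBSS/20 mM HEPES/1 mM CaCl₂/1 mM MgCl₂/2.5 mM probenecid, pH 7.4. Fluorescence (485 ex/525 em) recorded before and up to 90 s after agonist. Response relative to 5-HT on the same plate. Duplicate, at least three times.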

[10] = target: T2, 5-hydroxytryptamine receptor 2A; test: Agonist activity at human 5HT2A receptor expressed in HEK293 cells assessed as induction of intracellular calcium release by fluorescence assay relative to 5HT; type: functional, cell-based; method in brief: as §3

T2 sequence (P28223 whole entry): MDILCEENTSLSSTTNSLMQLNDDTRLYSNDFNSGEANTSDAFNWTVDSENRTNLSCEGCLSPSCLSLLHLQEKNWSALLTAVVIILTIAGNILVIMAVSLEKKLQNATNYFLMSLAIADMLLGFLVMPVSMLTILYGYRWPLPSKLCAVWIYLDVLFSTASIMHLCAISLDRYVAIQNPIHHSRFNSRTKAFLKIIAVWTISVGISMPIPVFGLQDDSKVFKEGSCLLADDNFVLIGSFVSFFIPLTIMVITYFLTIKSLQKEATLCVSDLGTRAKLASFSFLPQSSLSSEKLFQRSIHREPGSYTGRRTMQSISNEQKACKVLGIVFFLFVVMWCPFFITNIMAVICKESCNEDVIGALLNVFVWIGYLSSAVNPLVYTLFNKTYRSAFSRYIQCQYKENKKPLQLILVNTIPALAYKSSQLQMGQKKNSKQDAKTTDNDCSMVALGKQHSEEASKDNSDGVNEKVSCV

SMILES	Activity [1]	EC50 ([2]; hek293, read-out: EC50) [µM]	EC50 ([2]; read-out: pEC50 (converted)) [µM]	Activity [3]	Activity [4]	EC50 ([5]; hek293, read-out: EC50) [µM]	EC50 ([5]; read-out: pEC50 (converted)) [µM]	Activity [6]	Ki [7] [µM]	Ki ([8]; read-out: Ki) [µM]	Ki ([8]; read-out: pKi (converted)) [µM]	Emax [9] [%]	EC50 ([2]; read-out: EC50) [µM]	Emax [10] [%]	EC50 ([5]; read-out: EC50) [µM]
O=c1c2c(on1Cc1ccccc1)CCNC2	inactive	> 1000	> 1000	inactive	inactive	> 1000	> 1000	inactive	–	–	–	–	–	–	–
CCn1oc2c(c1=O)CCN(C)CC2	inactive	> 1000	> 1000	inactive	inactive	> 1000	> 1000	inactive	> 300	> 300	> 316	–	–	–	–
CCOc1noc2c1CCNC2	inactive	> 1000	> 1000	inactive	inactive	> 1000	> 1000	inactive	–	–	–	–	–	–	–
O=c1c2c(on1Cc1ccccc1I)CCNCC2	–	–	–	–	–	–	–	–	7.2	–	–	–	–	–	–
Cn1oc2c(c1=O)CNCC2	inactive	> 1000	> 1000	inactive	inactive	> 1000	> 1000	inactive	–	–	–	–	–	–	–
C[C@H](N)Cn1ccc2cc(F)c(Cl)cc21	–	–	–	–	–	–	–	–	–	–	–	111	0.027	117	0.0047
CCOc1noc2c1CCNCC2	–	–	–	–	–	–	–	–	100	100	–	67	7.9	42	3
Oc1noc2c1CCNCC2	inactive	> 1000	> 1000	inactive	inactive	> 1000	> 1000	inactive	> 300	> 300	> 316	–	–	–	–
O=C1Nc2cc(Cl)c(Cl)cc2N2CCNCC12 (stereo not drawn)	–	–	–	–	–	–	–	–	–	–	–	95	0.012	110	0.0073
CCn1oc2c(c1=O)CNCC2	inactive	> 1000	> 1000	inactive	inactive	> 1000	> 1000	inactive	–	–	–	–	–	–	–
CCOc1noc2c1CCN(C)CC2	inactive	> 1000	> 1000	inactive	inactive	> 1000	> 1000	inactive	> 300	> 300	> 316	–	–	–	–
O=c1c2c(on1Cc1cccc(I)c1)CCNCC2	–	–	–	–	–	–	–	–	4.8	–	–	–	–	–	–
CN1CCc2on(C)c(=O)c2CC1	inactive	> 1000	> 1000	inactive	inactive	> 1000	> 1000	inactive	> 300	> 300	> 316	–	–	–	–
CCn1oc2c(c1=O)CCNC2	inactive	> 1000	> 1000	inactive	inactive	> 1000	> 1000	inactive	–	–	–	–	–	–	–
O=c1c2c(on1Cc1ccccc1)CCCNC2	inactive	> 1000	> 1000	inactive	inactive	> 1000	> 1000	inactive	–	–	–	–	–	–	–
